This passage reports TCS50 results from ChEMBL document CHEMBL1146596, “New lupane derived compounds with pro-apoptotic activity in cancer cells: synthesis and structure-activity relationships” (2003).

For the assay, the system named is CCRF-CEM. The assay is described as follows: Cytotoxicity against chemosensitive CEM-T lymphoblastc leukemia cell line. The assay is classed as functional, Homo sapiens. The method in brief:
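Cells were kept in DMEM/RPMI 1640 with 10% fetal calf serum, 2 mM glutamine and antibiotics. They were seeded at 2500–30 000 cells/well according to growth characteristics and preincubated 24 h at 37 °C, 5% CO2. Four-fold compound dilutions were tested in duplicate for 72 h. MTT was then added for 1–4 h, the formazan was dissolved in 10% SDS (pH 5.5) overnight, and OD was read at 540 nm. Survival was taken relative to mean control, and TCS50 was derived from dose–response curves.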
Molecule `CC(=O)OCOC(=O)[C@@]12CC[C@]3(C)[C@H](CC[C@@H]4[C@@]5(C)CC[C@H](OC(C)=O)C(C)(C)[C@@H]5CC[C@]43C)C1=C(C(C)C)C(=O)C2=O` came in with a TCS50 of 3 µM.

On to `CC(=O)OC[C@@]12CC[C@]3(C)[C@H](CC[C@@H]4[C@@]5(C)CC[C@H](OC(C)=O)C(C)(C)[C@@H]5CC[C@]43C)C1=C(C(C)C)C(=O)C2`, for which the TCS50 came to 14 µM.

The molecule `COC(=O)C[C@]1(C(=O)OCOC(=O)C(C)(C)C)CC[C@]2(C)[C@H](CC[C@@H]3[C@@]4(C)CC[C@H](OC(C)=O)C(C)(C)[C@@H]4CC[C@]32C)C1=O` yielded a TCS50 of 99 µM.

The molecule `CC(=O)OCOC(=O)[C@]1(COC(C)=O)CC[C@]2(C)[C@H](CC[C@@H]3[C@@]4(C)CC[C@H](OC(C)=O)C(C)(C)[C@@H]4CC[C@]32C)C1=O` registered a TCS50 of 86 µM.

Regarding `CC(=O)O[C@H]1CC[C@]2(C)[C@H]3CC[C@@H]4C(=O)CCC[C@@]4(C)[C@]3(C)CC[C@H]2C1(C)C`, the TCS50 was >250 µM.

Consider `CC(=O)O[C@H]1CC[C@]2(C)[C@H]3CC[C@@H]4C5=C(C(C)C)C(=O)C[C@]5(C(=O)O)CC[C@@]4(C)[C@]3(C)CC[C@H]2C1(C)C`, for which the TCS50 was >250 µM.

`COC(=O)[C@@]12CC[C@]3(C)[C@H](CC[C@@H]4[C@@]5(C)CC[C@H](OC(C)=O)C(C)(C)[C@@H]5CC[C@]43C)C1=C(C(C)C)C(=O)C2` came in with a TCS50 of 20.4 µM.

The molecule `COC(=O)C[C@@H]1CC[C@]2(C)[C@H](CC[C@@H]3[C@@]4(C)CC[C@H](OC(C)=O)C(C)(C)[C@@H]4CC[C@]32C)C1=O` showed a TCS50 of 106 µM.

Regarding `COC(=O)[C@@]1(CC(=O)C(=O)C(C)C)CC[C@]2(C)[C@H](CC[C@@H]3[C@@]4(C)CC[C@H](OC(C)=O)C(C)(C)[C@@H]4CC[C@]32C)C1=O`, the TCS50 came to 107 µM.

`COC(=O)C[C@]1(C(=O)OC)CC[C@]2(C)[C@H](CC[C@@H]3[C@@]4(C)CC[C@H](OC(C)=O)C(C)(C)[C@@H]4CC[C@]32C)C1=O`: the TCS50 is >250 µM.

Consider `CC(=O)O[C@H]1CC[C@]2(C)[C@H]3CC[C@@H]4C(=O)[C@]5(CC[C@@]4(C)[C@]3(C)CC[C@H]2C1(C)C)COC(=O)C5`, for which the TCS50 was >250 µM.

For `COC(=O)C[C@]1(COC(C)=O)CC[C@]2(C)[C@H](CC[C@@H]3[C@@]4(C)CC[C@H](OC(C)=O)C(C)(C)[C@@H]4CC[C@]32C)C1=O`, the TCS50 was >250 µM.

Turning to `C=C1CC[C@]2(C)[C@H](CC[C@@H]3[C@@]4(C)CC[C@H](OC(C)=O)C(C)(C)[C@@H]4CC[C@]32C)C1=O`, the TCS50 was >250 µM.

As to `CC(=O)O[C@H]1CC[C@]2(C)[C@H]3CC[C@H](C(=O)OCOC(=O)C(C)(C)C)[C@@](C)(CCC(=O)OCOC(=O)C(C)(C)C)[C@]3(C)CC[C@H]2C1(C)C`, the TCS50 was >250 µM.

For `CC(=O)OC[C@@]1(C(=O)C(=O)C(=O)C(C)C)CC[C@]2(C)[C@H](CC[C@@H]3[C@@]4(C)CC[C@H](OC(C)=O)C(C)(C)[C@@H]4CC[C@]32C)C1=O`, the TCS50 was 71 µM.

Regarding `CC(=O)O[C@H]1CC[C@]2(C)[C@H]3CC[C@@H]4C(=O)[C@@](CC(=O)C(=O)C(C)C)(C(=O)OCOC(=O)C(C)(C)C)CC[C@@]4(C)[C@]3(C)CC[C@H]2C1(C)C`, the TCS50 was >250 µM.

Consider `COC(=O)[C@@]1(CC(=O)O)CC[C@]2(C)[C@H](CC[C@@H]3[C@@]4(C)CC[C@H](OC(C)=O)C(C)(C)[C@@H]4CC[C@]32C)C1=O`, for which the TCS50 was determined as 110 µM.

As to `CC(=O)OC[C@@]12CC[C@]3(C)[C@H](CC[C@@H]4[C@@]5(C)CC[C@H](OC(C)=O)C(C)(C)[C@@H]5CC[C@]43C)C1=C(C(C)C)C(=O)OC2=O`, the TCS50 is >250 µM.

As for `CC(=O)OC[C@]12C=CC(C(C)C)=C1[C@H]1CC[C@@H]3[C@@]4(C)CC[C@H](OC(C)=O)C(C)(C)[C@@H]4CC[C@@]3(C)[C@]1(C)CC2`, the TCS50 was >250 µM.

Regarding `CC(=O)OCOC(=O)[C@@]12CC[C@]3(C)[C@H](CC[C@@H]4[C@@]5(C)CC[C@H](OC(C)=O)C(C)(C)[C@@H]5CC[C@]43C)C1=C(C(C)C)C(=O)C2`, the TCS50 was >250 µM.

Turning to `COC(=O)C[C@]1(C(=O)OCOC(C)=O)CC[C@]2(C)[C@H](CC[C@@H]3[C@@]4(C)CC[C@H](OC(C)=O)C(C)(C)[C@@H]4CC[C@]32C)C1=O`, the TCS50 is 94 µM.

The molecule `CC(=O)O[C@H]1CC[C@]2(C)[C@H]3CC[C@@H]4C5=C(C(C)C)C(=O)C[C@]5(CO)CC[C@@]4(C)[C@]3(C)CC[C@H]2C1(C)C` registered a TCS50 of 232 µM.

For `CC(=O)OC[C@@]1(CC(=O)C(=O)C(C)C)CC[C@]2(C)[C@H](CC[C@@H]3[C@@]4(C)CC[C@H](OC(C)=O)C(C)(C)[C@@H]4CC[C@]32C)C1=O`, the TCS50 was >250 µM.

For the molecule `CCOC[C@@H]1CC[C@]2(C)[C@H](CC[C@@H]3[C@@]4(C)CC[C@H](OC(C)=O)C(C)(C)[C@@H]4CC[C@]32C)C1=O`, the TCS50 was determined as 50 µM.

For the molecule `COC(=O)[C@]1(COC(C)=O)CC[C@]2(C)[C@H](CC[C@@H]3[C@@]4(C)CC[C@H](OC(C)=O)C(C)(C)[C@@H]4CC[C@]32C)C1=O`, the TCS50 amounted to 120 µM.

For `COC(=O)CC[C@]1(C)[C@@H](C(=O)OC)CC[C@@H]2[C@@]3(C)CC[C@H](OC(C)=O)C(C)(C)[C@@H]3CC[C@]21C`, the TCS50 is >250 µM.

`CC(=O)OC[C@@]1(CC(=O)O)CC[C@]2(C)[C@H](CC[C@@H]3[C@@]4(C)CC[C@H](OC(C)=O)C(C)(C)[C@@H]4CC[C@]32C)C1=O` came in with a TCS50 of 5 µM.

`COC(=O)[C@@]12CC[C@]3(C)[C@H](CC[C@@H]4[C@@]5(C)CC[C@H](OC(C)=O)C(C)(C)[C@@H]5CC[C@]43C)C1=C(C(C)C)C(=O)OC2=O` yielded a TCS50 of 127 µM.

Consider `CC(=O)OCOC(=O)[C@@]1(CC(=O)C(=O)C(C)C)CC[C@]2(C)[C@H](CC[C@@H]3[C@@]4(C)CC[C@H](OC(C)=O)C(C)(C)[C@@H]4CC[C@]32C)C1=O`, for which the TCS50 came to 18 µM.

Take `CC(=O)OC[C@@]12CC[C@]3(C)[C@H](CC[C@@H]4[C@@]5(C)CC[C@H](OC(C)=O)C(C)(C)[C@@H]5CC[C@]43C)C1=C(C(C)C)C(=O)C2=O`: the TCS50 worked out at 66 µM.

As to `CC(=O)O[C@H]1CC[C@]2(C)[C@H]3CC[C@@H]4C5=C(C(C)C)C(=O)C(=O)[C@]5(C(=O)OCOC(=O)C(C)(C)C)CC[C@@]4(C)[C@]3(C)CC[C@H]2C1(C)C`, the TCS50 stood at 105.4 µM.

The molecule `CC(=O)O[C@H]1CC[C@]2(C)[C@H]3CC[C@@H]4C5=C(C(C)C)C(=O)C[C@]5(C(=O)OCOC(=O)C(C)(C)C)CC[C@@]4(C)[C@]3(C)CC[C@H]2C1(C)C` gave a TCS50 of 62.7 µM.

With `CC(=O)O[C@H]1CC[C@]2(C)[C@H]3CC[C@H](C(=O)O)[C@@](C)(CCC(=O)O)[C@]3(C)CC[C@H]2C1(C)C`, the TCS50 was >250 µM.
